# TRPC4 inh: TRPC4 (mouse) channel inhibition; Q9QUQ5; HEK293 TRPC4beta/mu-opioid, DAMGO-evoked Fluo4 calcium flux; active compounds read low; B-score at 10 µM; 300,000 tested, 0.39% active;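 active = B-score over 3 SD under the library average, no early fluorescence shift, positive overall ratio signal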
#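 test system = HEK293 cells with stable TRPC4beta plus mu-opioid receptor expression | detection = Fluo4 Ca2+ flux fluorescence | read-out = integrated fluorescence ratio relative to baseline, converted to per-well B score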
# TRPC4 act: activators of mouse TRPC4 channel; Q9QUQ5; HEK293 TRPC4beta/mu-opioid, Fluo4 calcium fluorescence; active compounds read high; B-score at 10 µM; 310,000 tested, 0.49% active; AID 2237;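 active = B-score above 5 SD of library B-scores, and initial fluorescence ratio not above library mean plus 5 SD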;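 note: positive B-score marks a calcium rise read as TRPC4 activation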
#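 Assay system: HEK293 stable line with TRPC4beta plus mu-opioid receptor; schedule: 45 min room-temperature Fluo4 loading, 110 s read; technique: kinetic Fluo4 calcium fluorescence; evaluation: integrated baseline-normalised fluorescence ratio, converted to per-well B score; controls: buffer (low) and maximal DAMGO (high)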
# Kir21 block: inhibitors of mouse Kir2.1 inward-rectifier potassium channel. B-score at 10 µM. 310,000 tested, 0.85% active. HEK293-Kir2.1, FluxOR thallium flux fluorescence; active compounds read low. P35561;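 active = fluorescence ratio B-score at or below minus 3 SD of library scores, with starting-brightness B-score within 2 SD, cut at about -4.2 in these data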;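 note: channel flux triggered by added potassium and thallium sulfate stimulus; B-score of peak minus minimum fluorescence over baseline after thallium stimulus; more negative B-score means stronger Kir2.1 block with less thallium influx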
# Target sequence (P35561 whole entry, looked up): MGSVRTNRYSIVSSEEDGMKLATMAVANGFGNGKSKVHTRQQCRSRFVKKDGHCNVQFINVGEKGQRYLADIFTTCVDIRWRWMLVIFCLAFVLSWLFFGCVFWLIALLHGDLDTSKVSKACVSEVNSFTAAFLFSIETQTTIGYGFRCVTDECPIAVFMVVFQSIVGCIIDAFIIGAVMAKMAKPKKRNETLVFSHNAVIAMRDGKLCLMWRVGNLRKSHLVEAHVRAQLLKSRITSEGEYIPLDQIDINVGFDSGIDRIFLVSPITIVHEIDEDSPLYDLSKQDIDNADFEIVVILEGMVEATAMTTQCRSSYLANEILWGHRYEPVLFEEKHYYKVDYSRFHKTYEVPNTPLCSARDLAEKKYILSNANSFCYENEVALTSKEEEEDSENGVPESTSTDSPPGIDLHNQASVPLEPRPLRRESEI
# TRPC4 PAM: allosteric potentiators of mouse TRPC4 channel | B-score at 10 µM | HEK293 TRPC4beta/mu-opioid, DAMGO EC20, Fluo-4 Ca2+ flux; active compounds read high | 310,000 tested, 0.42% active | Q9QUQ5;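 active = B-score of calcium response area above 5 SD of library B-scores, with initial fluorescence ratio within 5 SD of library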;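 note: B-score of integrated fluorescence ratio over time as area under calcium response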
# TRPC6 inh: inhibitors of mouse TRPC6 channel | AID 2553 | B-score at 10 µM | 310,000 tested, 1.1% active | Q61143 | HEK293-TRPC6, membrane potential dye, ACh-evoked depolarization; active compounds read low;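 active = B-score under library mean minus 3 SD, initial fluorescence not abnormally high, positive integrated signal ratio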;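 note: B-score derived from integrated fluorescence ratio over the kinetic read; more negative B-score means stronger inhibition of depolarization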
# TRPC6 act: activators of mouse TRPC6 channel. B-score at 10 µM. HEK293-TRPC6 membrane potential dye fluorescence; active compounds read high. 310,000 tested, 0.13% active. AID 2550;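 active = B-score of the integrated fluorescence ratio above library mean plus 3 SD, and starting fluorescence ratio within library mean plus 5 SD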;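 note: higher score means more depolarization so channel activation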
# TRPC4 spec 2: second check of whether TRPC6 inhibitors also affect mouse TRPC4. shares compounds with TRPC6 inh. HEK293 TRPC4/MOR, membrane potential dye fluorescence; channel activated by saturating DAMGO dose. inhibition, % at 10 µM. 920 tested, 42% active. AID 2776;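 active = compounds whose fluorescence signal differed from control wells by over 3 SD, either direction, in both duplicate plates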
# TRPC4 spec: selectivity of TRPC6 inhibitors: effect on mouse TRPC4; shares compounds with TRPC6 inh; HEK293 TRPC4/mu-opioid, membrane potential fluorescence; activity change, negative = inhibition, % at 10 µM; 920 tested, 61% active; AID 2777;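 active = rise or fall in signal beyond 3 SD of buffer-only wells in both replicate plates, either sign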;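 note: integrated kinetic ratio of fluorescence range over baseline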
# HEK293 MPD ctr 2-1: second counter-screen for TRPC6 inhibitors: parental HEK293 cells | shares compounds with TRPC6 inh | parental HEK293 membrane potential dye fluorescence; maximal acetylcholine challenge after compound addition | signal change vs control, % at 10 µM | 920 tested, 31% active;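 active = membrane potential signal moving either way by over 3 SD of the maximum-effect control, in both duplicate plates, meaning non-specific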
# HEK293 MPD ctr-1: checks TRPC6 inhibitor effects in parental HEK293 cells | shares compounds with TRPC6 inh | parental HEK293 membrane potential dye fluorescence | membrane potential signal change, % at 10 µM | 920 tested, 60% active | AID 2780;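 active = membrane potential signal shifting up or down by more than 3 SD of buffer-only wells, on both duplicate plates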
# HEK293 MPD ctr-2: counter-screen for TRPC6 modulators: effect in parental HEK293 cells | AID 488924 | membrane potential signal change, % at 10 µM | membrane potential dye fluorescence | 2,400 tested, 51% active | shares compounds with TRPC6 inh;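 active = membrane potential signal moves up or down beyond 5 SD from buffer-only wells, on both duplicate plates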
# HEK293 MPD ctr 2-2: second counter-screen for TRPC6 modulators: effect in parental HEK293 cells; membrane potential dye fluorescence; after compound, maximal acetylcholine stimulation; shares compounds with TRPC6 inh; 2,400 tested, 14% active; AID 488926; inhibition, % at 10 µM;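 active = membrane potential signal drops by more than 5 SD from the mean control signal, in both duplicate plates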;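 note: plate controls were acetylcholine ECmax control wells for no effect and buffer only wells for full effect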
# TRPC4/MOR mod: mouse TRPC4 off-target activity of TRPC6 modulators; shares compounds with TRPC6 inh; HEK293 TRPC4/mu-opioid, membrane potential fluorescence; percent change from control (negative = decrease, positive = increase), % at 10 µM; 2,400 tested, 69% active;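 active = membrane potential signal moved up or down beyond 5 SD of buffer control wells, in both duplicate plates, actives on both sides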;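 note: plate controls were assay buffer wells for no effect and DAMGO maximal-effect wells for full effect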
# TRPC4/MOR inh 2: second selectivity test of TRPC6 modulators against mouse TRPC4; 2,400 tested, 55% active; shares compounds with TRPC6 inh; HEK293 TRPC4/mu-opioid, membrane potential dye fluorescence; stimulated with maximal-effect DAMGO; inhibition, % at 10 µM;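 active = drop in membrane potential signal beyond 5 SD of the control wells in both duplicate plates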;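 note: TRPC4 counter screen for TRPC6 hits run under conditions tuned for TRPC6 not TRPC4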
# TRPC6 inh conf: confirmation of mouse TRPC6 inhibitors; HEK293-TRPC6, membrane potential dye, ACh-evoked depolarization; shares compounds with TRPC6 inh; 3,300 tested, 43% active; inhibition, % at 10 µM;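 active = fluorescence ratio falls more than 5 SD below the full-stimulation control mean, in both duplicate runs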;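 note: integrated fluorescence ratio of peak minus minimum over baseline after agonist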
# TRPC6 act confirm: confirmation of mouse TRPC6 activators; activation, % at 10 µM; 2,800 tested, 11% active; shares compounds with TRPC6 inh; AID 488961; HEK293-TRPC6 membrane potential dye fluorescence, FDSS;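 active = ratio signal rise beyond 5 SD above unstimulated control wells' mean, seen in both duplicate runs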;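 note: plate controls were buffer EC0 wells for no effect and acetylcholine ECmax response for full effect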
# * = called active by the depositor; i = inactive; · = no result shown. Only some compounds are listed: those with a hit (about 2.9% of all), similar ones and a draw of the others.
SMILES,TRPC4 inh,TRPC4 act,Kir21 block,TRPC4 PAM,TRPC6 inh,TRPC6 act,HEK293 MPD ctr-2,HEK293 MPD ctr 2-2,TRPC4/MOR mod,TRPC4/MOR inh 2,TRPC6 inh conf,TRPC6 act confirm,others
C=CCn1c(SCC(=O)NCc2ccco2)nc2sc3c(c2c1=O)CCCC3,i,i,-0.69,i,i,i,·,·,·,·,·,·,
Cc1onc(-c2c(Cl)cccc2Cl)c1C(=O)N1CCc2ccccc21,i,i,1.43,i,-5.08*,i,i,i,12.5%*,i,i,i,
CCCN(CC(=O)Nc1ccccc1C)C(=O)c1ccc(=O)n(Cc2ccccc2)n1,i,i,0.64,i,-5.1*,i,89.5%*,i,16.5%*,i,i,i,
CC1CCCN(CC(=O)N2c3ccccc3Sc3ccccc32)C1 (centres undefined),i,i,-0.62,i,i,i,·,·,·,·,·,·,
CCN1CCN(c2nc(-c3ccncc3)nc3ccccc23)CC1,i,i,1.52,i,i,i,·,·,·,·,·,·,
CC(=O)c1ccc(NC(=S)NCc2ccco2)cc1,i,i,-1.21,i,i,i,·,·,·,·,·,·,
CCNc1c2c(nc3ccccc13)CC(C)(C)CC2=O,i,i,1.59,i,-7.84*,i,·,·,·,·,i,i,TRPC4 spec 2=65.0%*;TRPC4 spec=i;HEK293 MPD ctr 2-1=i;HEK293 MPD ctr-1=-138.0%*
CC(O)(C#CCN1CCOCC1)c1ccccc1 (centres undefined),i,i,0.46,i,i,i,·,·,·,·,·,·,
COCCN(C(=O)Cn1nnc2ccccc21)C(C(=O)NC1CCCCC1)c1ccc(OC)cc1OC (centres undefined),i,i,1.56,i,i,37.5*,818.5%*,173.0%*,163.0%*,i,·,354.5%*,
Cc1cc(C)c2sc(N(CCCN(C)C)C(=O)c3ccc(Br)s3)nc2c1,i,i,-4.01,i,-9.63*,i,·,·,·,·,77.9%*,i,TRPC4 spec 2=35.0%*;TRPC4 spec=-17.4%*;HEK293 MPD ctr 2-1=i;HEK293 MPD ctr-1=i
O=C(Cc1ccc([N+](=O)[O-])cc1)NCc1cccnc1,i,i,2.84,i,-5.15*,i,i,i,i,i,i,i,

# Source: PubChem BioAssay
